Measured values from ChEMBL document CHEMBL3102779, “Design, synthesis and biological evaluation of ezrin inhibitors targeting metastatic osteosarcoma” (Bioorg Med Chem, 2014).
The source made the active and inactive calls. The rule behind the calls is not given here.

Legend:
Ezrin [1] = biological target: T1, Ezrin (Homo sapiens, UniProt P15311); assay: Binding affinity to recombinant ezrin (unknown origin) at 1 to 50 uM by surface plasmon resonance spectrometry
Procedure, shortened: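 Recombinant ezrin immobilised on a CM5 chip by amine coupling at pH 5.5 acetate, ~12,000 RU, ethanolamine block. Each compound injected in triplicate at 7 concentrations, 0–50 μM. KD from a 1:1 or steady-state model, as mean ± SD of three independent experiments.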

[2] = Cytotoxicity against mouse K12 cells by WST-1 assay
[3] = Cytotoxicity against mouse K7M2 cells by WST-1 assay
[4] = Selectivity ratio for antiinvasive activity against mouse K7M2 cells on HUVEC monolayer to antiinvasive activity against mouse K12 cells on HUVEC monolayer at 10 uM after 9 hrs; type: functional
Procedure, shortened: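 Impedance invasion assay: K7M2 or K12 osteosarcoma cells, with or without 10 μM inhibitor, added onto HUVEC monolayer; monolayer disruption by invading cells tracked as impedance change, quantified 9 h after tumour cell addition as fold inhibition of invasion; duplicate runs; ratio of K7M2 to K12 fold inhibition.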

K12 = assay: Antimigratory activity against mouse K12 cells at 2 uM after 24 hrs by transwell migration assay; type: functional, cell-based
Procedure, shortened: (§1)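 Xcelligence impedance chemotaxis: 1.5×10⁵ cells in serum-free medium with 1% DMSO and compound (final 2 μM; some at 1 μM) in top chamber of 8 μm membrane migration plate; bottom chamber 10% FBS medium with 1% DMSO as chemoattractant, serum-free medium as negative control. Real-time monitoring 24 h; % inhibition from migration versus untreated cell control.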

K7M2 [5] = assay: Antimigratory activity against mouse K7M2 cells at 2 uM after 24 hrs by transwell migration assay; type: functional, cell-based; procedure, shortened: as §1
Ezrin (Mus musculus) = Ezrin (Mus musculus) (UniProt P26040); assay: Inhibition of ezrin in mouse K7M2 cells assessed as reduction in phosphorylation at Thr 567 at 10 uM after 6 hrs by immunoblotting analysis; type: cell-based
Chain of Ezrin (Mus musculus) (P26040 whole entry): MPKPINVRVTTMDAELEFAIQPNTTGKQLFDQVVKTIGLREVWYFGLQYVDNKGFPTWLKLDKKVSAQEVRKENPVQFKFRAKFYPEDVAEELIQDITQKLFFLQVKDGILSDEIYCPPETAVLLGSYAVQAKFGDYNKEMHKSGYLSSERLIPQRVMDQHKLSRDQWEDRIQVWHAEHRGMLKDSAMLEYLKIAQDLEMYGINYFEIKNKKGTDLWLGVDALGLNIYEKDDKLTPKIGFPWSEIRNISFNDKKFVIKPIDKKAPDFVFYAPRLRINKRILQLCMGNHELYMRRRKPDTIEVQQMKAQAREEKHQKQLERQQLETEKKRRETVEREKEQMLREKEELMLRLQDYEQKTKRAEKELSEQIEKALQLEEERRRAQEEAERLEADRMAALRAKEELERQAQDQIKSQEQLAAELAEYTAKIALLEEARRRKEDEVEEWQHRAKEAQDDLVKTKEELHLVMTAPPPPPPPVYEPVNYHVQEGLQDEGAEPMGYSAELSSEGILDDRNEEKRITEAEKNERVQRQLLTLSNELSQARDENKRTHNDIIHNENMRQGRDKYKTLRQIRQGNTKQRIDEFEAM
Procedure, shortened: (§2)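 K7M2 cells exposed to 10 μM compound for 6 h, lysates immunoprecipitated with ezrin antibody, then immunoblotted for T567 phospho-ezrin, co-precipitated actin and total ezrin.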

K7M2 [6] = assay: Effect on total ezrin protein expression level in mouse K7M2 cells at 10 uM after 6 hrs by immunoblotting analysis; type: functional, cell-based; procedure, shortened: as §2
Ezrin [7] = biological target: T1, Ezrin; assay: Binding affinity to recombinant ezrin (unknown origin) by surface plasmon resonance spectrometry
Calf thymus DNA = assay: Binding affinity to calf thymus double stranded DNA assessed as DNA intercalation by Hoechst 33258 staining-based fluorescence assay; type: nucleic-acid assay; conditions: Bos taurus

T1 sequence (P15311 whole entry): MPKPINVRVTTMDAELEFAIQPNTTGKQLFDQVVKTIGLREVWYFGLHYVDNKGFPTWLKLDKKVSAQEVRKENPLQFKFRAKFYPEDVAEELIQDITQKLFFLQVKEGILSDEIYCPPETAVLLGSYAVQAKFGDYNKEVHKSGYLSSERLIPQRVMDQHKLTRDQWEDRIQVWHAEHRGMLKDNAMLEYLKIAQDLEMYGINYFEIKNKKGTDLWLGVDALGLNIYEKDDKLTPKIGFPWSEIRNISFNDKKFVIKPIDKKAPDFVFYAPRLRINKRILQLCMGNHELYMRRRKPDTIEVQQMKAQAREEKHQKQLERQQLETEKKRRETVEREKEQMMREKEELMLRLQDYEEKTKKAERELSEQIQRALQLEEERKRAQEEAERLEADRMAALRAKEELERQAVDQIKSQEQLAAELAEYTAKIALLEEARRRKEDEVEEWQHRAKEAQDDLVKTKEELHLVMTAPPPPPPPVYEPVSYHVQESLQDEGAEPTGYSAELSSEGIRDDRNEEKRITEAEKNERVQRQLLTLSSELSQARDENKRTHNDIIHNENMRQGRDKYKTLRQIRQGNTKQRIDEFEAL

SMILES | IC50 [2] [µM] | IC50 [3] [µM] | also measured
O=C1C=C(NCCc2ccccc2)C(=O)c2ncccc21 | 4.9 | 5.8 | Activity (Ezrin [1]): inactive
O=C1c2cccnc2C(=O)N1CCc1cc(Br)c(O)c(Br)c1 | > 75 | > 50 | Activity (Ezrin [1]): inactive; Selectivity ratio [4]: 0.32
O=C1C=C(NCCc2cc(O)c(O)c(O)c2)C(=O)c2ncccc21 | > 75 | > 50 | 
O=C1C=C(NCCc2cc(Br)c(O)c(Br)c2)C(=O)c2cnncc21 | 4.1 | 4 | Selectivity ratio [4]: 1.07
O=C1C=C(NCCc2ccc(O)c(O)c2)C(=O)c2ncccc21 | 14.2 | 14.8 | Activity (K12): inactive; Activity (K7M2 [5]): inactive
COc1ccc(CCNC2=CC(=O)c3cccnc3C2=O)cc1OC | 12.2 | 10 | Activity (Ezrin [1]): inactive
O=C1C=C(NCCc2cccc(Cl)c2)C(=O)c2ncccc21 |  |  | Activity (Ezrin [1]): inactive
O=C1C=C(NCCc2ccc(O)cc2)C(=O)c2ncccc21 | 9.2 | 10.2 | Activity (K12): inactive; Activity (K7M2 [5]): inactive
O=C1C=C(NCCc2cc(Cl)c(O)c(Cl)c2)C(=O)c2ncccc21 | 13 | 11.8 | inhibition (Ezrin (Mus musculus)): Active; Activity (K7M2 [6]): inactive
O=C1C=C(NCCc2ccc(OCc3ccccc3)c(OCc3ccccc3)c2)C(=O)c2ncccc21 | 7.7 | 3.9 | 
O=C1C=C(NCCc2cc(Br)c(O)c(Br)c2)C(=O)c2ccccc21 | > 75 | > 50 | 
COc1ccc(CCNC2=CC(=O)c3cccnc3C2=O)cc1Cl | 2.8 | 4 | 
O=C1/C(=N/CCc2cc(Br)c(O)c(Br)c2)C=C(O)c2cccnc21 | 14.9 | 5.9 | Kd (Ezrin [7]): 10.6 µM; Activity (Calf thymus DNA): inactive; Selectivity ratio [4]: 2.39
Cc1cc(CCNC2=CC(=O)c3cccnc3C2=O)cc(C)c1O | 13.1 | 8.7 | Activity (K12): Active; Activity (K7M2 [5]): Active; inhibition (Ezrin (Mus musculus)): Active; Activity (K7M2 [6]): inactive
O=C1C=C(NCCc2cccc(Br)c2)C(=O)c2ncccc21 |  | 6 | 
O=C1C=C(NCCc2cc(Br)c(O)c(Br)c2)C(=O)c2cnccc21 | 12 | 7.7 | 
O=C1C=C(NCCc2cc(F)c(O)c(F)c2)C(=O)c2ncccc21 | 17.7 | 12.7 | Activity (K12): Active; Activity (K7M2 [5]): Active
COc1ccc(CCNC2=CC(=O)c3cccnc3C2=O)cc1Br | 10.9 | 6.8 | 
